Drawing on ChEMBL document CHEMBL1148066, “Binding of quinolizidine alkaloids to nicotinic and muscarinic acetylcholine receptors” (J Nat Prod, 1994), this text covers IC50 for 13 compounds.

A short description of test [1]: Displacement of [3H]nicotin from nicotinic ACh receptor. The method in brief: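 Porcine brain membranes (sucrose/K+-phosphate pH 7.0/EDTA homogenate, 100,000 g pellet) incubated with 3H-nicotine and alkaloids (0.5 nM–10 mM) for 40 min at 20°; 1 mM nicotine defines nonspecific binding. Rapid filtration on BSA-presoaked glass fiber filters, saline washes, scintillation counting; triplicates. IC50 = concentration displacing 50% of specific binding.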

The nature of test [2]: Displacement of [3H]quinuclidinyl benzilate from muscarinic ACh receptor. The method in brief:
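Porcine brain membranes (500 µg protein; 10 mM K+-phosphate pH 7.0, 1 mM EDTA) incubated with 3H-QNB and alkaloids (0.5 nM–10 mM) for 1 h at 20°; atropine blank for nonspecific binding. Stopped with ice-cold 0.9% NaCl, rapid glass-fiber filtration, three washes, scintillation counting; triplicates. IC50 = concentration displacing 50% of specific binding.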

Some results are limits rather than exact numbers.

For the compound `O=C1[C@H](O)CC[C@@H]2[C@H]3C[C@@H](CN12)[C@@H]1CCCCN1C3`, the IC50 turned out to be 190 µM in test [1] and 74 µM in test [2].
The like results for `O=C1CCC[C@@H]2[C@H]3C[C@@H](CN12)[C@@H]1CCCCN1C3` [LUPANINE] were, in that order, 5 µM and 114 µM.
In the case of `O=c1cccc2n1C[C@H]1C[C@@H]2CN2CCCC[C@H]12` [ANAGYRINE], the figures for the IC50 in test [1] and in test [2] were 2100 µM and 132 µM, respectively.
Take `O=C1[C@H]2C[C@@H](CN3CCCC[C@@H]23)[C@H]2CCCCN12`: the IC50 in test [1] came to 155 µM; in test [2], 118 µM.
For `C=CCCN1C[C@H]2C[C@@H](C1)[C@H]1CCCC(=O)N1C2` [TETRAHYDRORHOMBIFOLINE], in that order: 310 µM and 129 µM.
For `O=C1C=CN2C[C@@H]3C[C@@H](CN4CCCC[C@@H]34)[C@H]2C1` [MULTIFLORINE], the values for the IC50 in test [1] and in test [2] were more than 500 µM and 47 µM, respectively.
In the case of `C1CCN2C[C@@H]3C[C@@H](CN4CCCC[C@@H]34)[C@H]2C1` [SPARTEINE], the values for the IC50 in test [1] and in test [2] were 331 µM and 21 µM, respectively.
For `OC[C@@H]1CCCN2CCCC[C@H]12` [LUPININE], the results for the IC50 in test [1] and in test [2] were more than 500 µM and 190 µM, respectively.
As to `C=CC[C@H]1NC[C@H]2C[C@@H]1[C@H]1CC(=O)C=CN1C2` [ALBINE], the values for the IC50 in test [1] and in test [2] were 193 µM and 33 µM, respectively.
Take `CN1C[C@@H]2C[C@H](C1)c1cccc(=O)n1C2`: the IC50 in test [1] is 0.05 µM; in test [2] it was 417 µM.
Take `O=c1cccc2n1C[C@@H]1CNC[C@H]2C1` [CYTISINICLINE]: the IC50 came out at 0.14 µM in test [1] and 400 µM in test [2].
Turning to `O=C1CCC[C@@H]2[C@H]3C[C@@H](CN12)[C@@H]1C[C@H](O)CCN1C3`, the IC50 was 490 µM in test [1] and 140 µM in test [2].
Regarding `C=CC[C@@H]1NC[C@@H]2C[C@H]1CN1C(=O)CCC[C@H]21` [ANGUSTIFOLINE], the values for the 50% inhibitory concentration (IC50) in test [1] and in test [2] were more than 500 µM and 25 µM, respectively.
